Assay outcomes: PubChem, several laboratories
An excerpt weighted towards active compounds, which were near 1.6% of everything screened.
pCIP destab: p/CIP protein destabilization. AID 1984. F442A p/CIP-EGFP cells, EGFP fluorescence, 16 h. 290,000 tested, 0.01% active. decrease of EGFP signal, % at 10 µM. Q05BA5;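 active = EGFP signal decrease of at least 30% at 10 µM or well 3 SD below plate mean, unless failing retest; inactive = the rest, including hits failing retest or dose response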
bovine MsrA act: activates bovine MsrA enzyme | purified bovine MsrA, absorbance read-out | activation, % at 10.6 µM | 360,000 tested, 0.3% active | AID 602163; in the data active = activation above about 7.5%
MsrA inh: inhibits bovine methionine sulfoxide reductase A; purified bovine MsrA, absorbance read-out; inhibition, % at 15.5 µM; 360,000 tested, 0.75% active; in the data active = inhibition above about 4.5%
MT1-MMP act inh: MT1-MMP (human) activation inhibition. 360,000 tested, 0.061% active. P50281. HT1080 RFP-PRO-GFP cells, GFP/RFP ratio fluorescence, overnight; percent of plate control window, DMSO zero. AID 651647. GFP/RFP ratio change, % at 20 µM;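 active = GFP/RFP ratio change of at least 30% with cell ATP level not reduced by more than half and red fluorescence within 50% of control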
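Test system: HT1080 RFP-PRO-GFP cells; Benchmarks: DMSO and RFP-L50D-GFP cell wells; Timing: cells overnight before dosing, compound overnight, 37 °C, 5% CO2; Compound: one 20 µM compound dose with 1% DMSO; Read-out: GFP/RFP fluorescence ratio.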
SKN-1 block: C. elegans SKN-1 inhibition; C. elegans VP596 Pgst-4::GFP/RFP ratio, acrylamide-induced, 24 h; inhibition, % at 21.8 µM; 360,000 tested, 0.49% active; AID 624304;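 active = interference check ratio from 0.5 to 1.5 plus GFP to RFP signal ratio inhibition reaching or exceeding a fixed threshold, cut at about 30% in these data, passing the limit was not always enough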
A number is an active result; 0 = inactive; - = no result given.

SMILES | pCIP destab | bovine MsrA act | MsrA inh | MT1-MMP act inh | SKN-1 block
C(=N\Nc1nc(-c2ccccc2)cs1)/c1ccco1 | 0 | 0 | 0 | 0 | 47
N/C(=N\OC(=O)c1ccccc1Cl)c1ccccc1 | 0 | 0 | 0 | 0 | 61.5
C=CCNc1ccc2c(c1)OC[C@H](Cc1ccccc1)NS2(=O)=O | - | - | 0 | - | -
CCCCOC(=O)Nc1ccc(C(C)C)cc1 | 0 | 0 | 0 | 0 | 33
Cn1c(=O)c(-c2ccccc2)nn2c3ccccc3nc12 | 0 | 0 | 0 | 0 | 0
O=S(=O)(c1ccc(N2CCN(c3ccc(F)cc3)CC2)cc1)N1CCCC1 | 0 | 0 | 0 | 0 | 0
Cc1onc(-c2c(F)cccc2Cl)c1C(=O)Nc1nc2ccccc2[nH]1 | 0 | 0 | 0 | 0 | 41.7
CCCCOC(=O)Nc1ccc(N2CCOCC2)cc1 | 0 | 0 | 0 | 0 | 0
CN(C)S(=O)(=O)c1ccc(-c2csc(N/N=C/c3ccco3)n2)cc1 | 0 | 0 | 0 | 0 | 0
N/C(=N\OC(=O)c1ccc(Cl)cc1Cl)c1cccnc1 | 0 | 0 | 0 | 0 | 53.8
CC1(C)CC(=O)C=C(c2ccc(COC(=O)c3ccc(Br)cc3)cc2)C1=O | - | - | 0 | - | -
CN(C)C(CNC(=O)c1cccc(S(=O)(=O)N2CCN(c3ccc(F)cc3)CC2)c1)c1ccccc1 (stereo not drawn) | - | 0 | 0 | 0 | 46
CC1CCCN(C(=O)c2ccncc2)C1 (stereo not drawn) | 0 | 0 | 0 | 0 | 35
CCOc1cc(CNCC(C)C)cc(Cl)c1OCc1ccccc1 | 0 | 0 | 0 | 0 | 0
Cn1cc(/C=N/NC(=O)c2ccc(C#N)cc2F)c2ccccc21 | 0 | 0 | 0 | 0 | 0
C=CC[n+]1ccc(/C=C2\C=Cc3cc(C)ccc3N2CC)c2ccccc21 | 0 | 0 | - | 60.7 | 37.8
CC(C)[C@@H](C)/C=C/[C@@H](C)[C@H]1CC[C@@H]2[C@]1(C)CCC1[C@]23C=C[C@]2(C[C@@H](O)CC[C@]12C)N(c1ccc(F)cn1)O3 (stereo partly drawn) | - | - | 0 | - | -
CC(C)C1COC(c2cccc3ccccc23)=N1 (stereo not drawn) | 0 | 0 | 0 | 0 | 37.1
CCN1C(=O)N/C(=C/c2cc(C)n(Cc3ccccc3)c2C)C1=O | 0 | 0 | 4.6 | 0 | 0
COc1ccc(OC)c2[nH]c(C(=O)N/N=C/c3ccccc3O)cc12 | 0 | 0 | 0 | 0 | 0
COc1ccc(CNC(=O)c2cc(-c3ccco3)on2)cc1 | 0 | 22 | 0 | 0 | 0
COC(=O)c1ccc(S(=O)(=O)N2CCCCCC2)cc1 | 0 | 0 | 0 | 0 | 35.2
CCc1nc2oc3ccccc3c(=O)c2c(=O)n1-c1ccccc1 | 0 | 0 | 0 | 0 | 30.2
O=C(Nc1cc2nn(-c3ccccc3)nc2cc1Cl)c1ccco1 | 0 | 0 | 0 | 0 | 45
CCCCCCCCN1C(=O)[C@@H](CC(=O)N2CCN(C(=O)C3CC3)CC2)C[C@@]2(C(=O)OC)C1=C[C@H](C(C)(C)C)O[C@@H]2C | - | - | 0 | - | -
SMILES | pCIP destab | bovine MsrA act | MsrA inh | MT1-MMP act inh | SKN-1 block
CC[n+]1c(/C=C(\C)Nc2ccccc2)sc2ccccc21 | 0 | 0 | 0 | 0 | 0
COc1ccccc1C1CC(c2cccc(NS(C)(=O)=O)c2)=NN1S(=O)(=O)c1ccccc1 (stereo not drawn) | 0 | 0 | 0 | 0 | 37
Cc1ccc(C)c(OCc2ccc(C(=O)Nc3ccc([N+](=O)[O-])cn3)o2)c1 | - | 0 | 0 | 0 | 0
c1cncc(-c2csc(-c3cccnc3)n2)c1 | 0 | 0 | 0 | 0 | 0
COC(=O)[C@H](Cc1ccccc1)N1CC(N2CCCC2)CS1(=O)=O (stereo partly drawn) | - | - | 0 | - | -
O=C(NCc1ccc(Cl)cc1)c1ccc(-c2ccc(F)c(F)c2)c2ccoc12 | - | 0 | 0 | 0 | 36
COC(=O)c1cc2c(c3c4cc(OC)ccc4n(S(C)(=O)=O)c13)C(=O)N(C)C2 | - | - | 0 | - | -
CC(C)(C)NC(=O)c1nn2c(C(F)(F)F)cc(-c3ccccc3)nc2c1Br | 0 | 0 | 0 | 0 | 0
O=C(N/N=C/c1sc(N2CCOCC2)nc1-c1ccccc1)c1ccccc1Cl | 0 | 0 | 0 | 0 | 0
CCOC(=O)[C@@H]1CSCCS(=O)(=O)N1C(=O)[C@H](CCSC)NC(=O)OC(C)(C)C | - | - | 0 | - | -
Cc1ccc(C)c(N2CCN(C(c3ccc(N(C)C)cc3)c3nnnn3C(C)(C)C)CC2)c1 (stereo not drawn) | 0 | 0 | 0 | 0 | 46
O=C(CSc1ccc(Cl)cc1)N1CCN(c2ncc(C(F)(F)F)cc2Cl)CC1 | 0 | 0 | 0 | 0 | 56
CCOC(=O)c1c(-c2cccs2)csc1NC(=O)CN1CC(C)OC(C)C1 (stereo not drawn) | 0 | 0 | 0 | 0 | 37
COc1ccc(-n2c(C)nc3cc(C(=O)NCc4ccco4)ccc32)cc1 | 0 | 0 | 0 | 0 | 41
COc1cccc(OC)c1C(=O)Nn1c(C2CCC2)nc2ccccc2c1=O | 0 | 9.4 | 0 | 0 | 0
Fc1cccc(-c2csc(-c3ccno3)n2)c1 | 0 | 0 | 0 | 0 | 51.9
O=C(N/N=C/c1ccc(N2CCOCC2)cc1)c1cccs1 | 0 | 0 | 4.6 | 0 | 0
N/C(=N\OC(=O)c1ccc(Cl)cc1)c1cccnc1 | 0 | 0 | 0 | - | 28.9
CC(C)(C)C(=O)Nc1cc2nn(-c3ccccc3)nc2cc1Cl | 0 | 0 | 0 | 0 | 42
FCCCOc1ccc(-c2nccc(-c3ccccn3)n2)cc1 | 0 | 0 | 0 | 0 | 66
COc1ccc(C(=O)/C=C/c2ccc(OC)c(CN3CCOCC3)c2)cc1 | 0 | 0 | 0 | 0 | 61.1
NC(=O)c1nn2c(C(F)(F)F)cc(-c3ccccc3)nc2c1Br | 0 | 0 | 4.6 | 0 | 0
CCOC(=O)N1CCN(C2=C(NS(=O)(=O)c3ccc(NC(C)=O)cc3)C(=O)c3ccccc3C2=O)CC1 | 0 | 0 | 0 | 0 | 0
O=[N+]([O-])c1ccc(COc2cccc(CO)c2)cc1 | - | - | 0 | - | -
COc1ccc(-c2ccccc2C2Cc3nnccc3CN2)cc1 (stereo not drawn) | - | - | 0 | - | -
SMILES | pCIP destab | bovine MsrA act | MsrA inh | MT1-MMP act inh | SKN-1 block
O=C(C(=O)N1CCC(CNC(=O)c2sc3ccccc3c2Cl)CC1)c1cccs1 | - | - | 0 | - | -
CCCOc1ccc(N2C(=O)CC(N(CCc3ccc(OC)cc3)C(=O)c3cccc(F)c3)C2=O)cc1 (stereo not drawn) | 0 | 0 | 0 | 0 | 35
CC(C)(C)n1nc(C2CC2)c(Br)c1NC(=O)c1ccccc1Cl | - | - | 0 | - | -
CN1C(=O)C(N=Nc2ccc([N+](=O)[O-])cc2)SC1=S (stereo not drawn) | - | 0 | 0 | 0 | 95.6
O=C(c1cnn2c(C(F)(F)F)cc(-c3ccco3)nc12)N1CCCc2ccccc21 | 0 | 0 | 0 | 0 | 37.0
Brc1ccc2nc(-c3ccccc3)c(Cc3ccsc3)n2c1 | - | 0 | 0 | 0 | 37.6
CSc1nc2nccc(-c3ccc(Cl)cc3)n2n1 | 0 | 0 | 0 | 0 | 0
